Measured values taken from ChEMBL document CHEMBL4145465, “Design, synthesis and biological evaluation of novel ring-opened cromakalim analogues with relaxant effects on vascular and respiratory smooth muscles and as stimulators of elastin synthesis” (Eur J Med Chem, 2018).
pEC50: −log10 of the molar value. The source made the active and inactive calls. No cut-off for these calls is given here.

Legend:
[1] = tested on: Thoracic aorta; assay: Vasorelaxing activity in Wistar rat endothelium-intact thoracic aorta ring assessed as reduction in 30 mM KCl-induced contraction at 300 uM after 15 mins relative to DMSO; details: 0.25 h
[2] = tested on: Thoracic aorta; assay: Vasorelaxing activity in Wistar rat endothelium-intact thoracic aorta ring assessed as reduction in 30 mM KCl-induced contraction after 15 mins; details: 0.25 h
[3] = tested on: Trachea; assay: Tracheorelaxant activity in Wistar rat trachea tonus assessed as reduction in 30 mM KCl-induced contraction after 15 mins; assay type: functional, tissue-based; details: 0.25 h
In short: (§1)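 Trachea rings (3-4 mm) from female Wistar rats were held in a 10 ml organ bath under the same conditions as the aorta and contracted with 30 mM KCl. Compound in DMSO was added cumulatively. EC50 was derived by non-linear regression; Emax is % relaxation at 100 µM.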

[4] = tested on: Trachea/thoracic aorta; assay: Ratio of EC50 for Wistar rat trachea tonus to EC50 for Wistar rat endothelium-denuded thoracic aorta ring; assay type: functional; details: in the assay text read “endothelium-intact” for “endothelium-denuded”
In short: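 Ratio of trachea EC50 to aorta EC50, both measured against 30 mM KCl contraction in female Wistar rat rings, with cumulative compound addition in DMSO and EC50 from non-linear regression.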

[5] = tested on: Trachea; assay: Tracheorelaxant activity in Wistar rat trachea tonus assessed as reduction in 30 mM KCl-induced contraction at 100 uM after 15 mins relative to control; assay type: functional; details: 0.25 h
In short: as §1

[6] = tested on: VSMC; assay: Induction of elastin synthesis in rat VSMC at 50 uM after 48 hrs by ELISA relative to control; assay type: functional
In short: (§2)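 Rat aortic VSMCs (collagenase/elastase digestion of intima-media, grown in DMEM 20% FBS on gelatin) serum-starved overnight in 1% FBS-DMEM, seeded 25000 cells/well, then exposed 48 h to compound in DMSO (<1% final); DMSO-only negative control, diazoxide reference. Fixed cells immunostained for elastin with HRP secondary, TMB substrate, absorbance 450 nm; 5-7 wells per concentration.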

[7] = tested on: VSMC; assay: Induction of elastin synthesis in rat VSMC at 20 uM after 48 hrs by ELISA; assay type: functional, cell-based
In short: as §2

| pEC50 [2] | SMILES | Emax [1] [%] | other results |
| --- | --- | --- | --- |
| 4.68 | COc1ccc(OC)c(CNC(=O)N(C)S(=O)(=O)c2ccc(C)cc2)c1 | 92.7 | – |
| < 3.52 | COc1ccc(OC)c(CNC(=O)NS(=O)(=O)c2ccccc2)c1 | -20.3 | – |
| 4.17 | Cc1ccc(OCc2ccccc2)c(C(C)NC(=O)N(C)S(=O)(=O)c2ccccc2)c1 (stereo not given) | 86.1 | – |
| 4.74 | COc1ccc(OC)c(CNC(=O)N(C)S(=O)(=O)c2ccc(Cl)cc2)c1 | 93.6 | – |
| < 3.52 | CCOc1ccc(Cl)cc1C(C)NC(=O)NS(=O)(=O)c1ccccc1 (stereo not given) | 15.8 | – |
| 4.67 | COc1ccc(OC)c(CNC(=O)N(C)S(=O)(=O)c2ccccc2)c1 | 100 | pEC50 [3]: 4.73; Ratio EC50 [4]: 0.9; Emax [5]: 150% |
| 4.98 | CCOc1ccc(Cl)cc1C(C)NC(=O)N(C)S(=O)(=O)c1ccccc1 (stereo not given) | 104 | Activity [6]: Active; Activity [7]: inactive |
| < 3.52 | COc1ccc(OC)c(CNC(=O)NS(=O)(=O)c2ccc(C)cc2)c1 | -14.5 | – |
| < 3.52 | COc1ccc(OC)c(CNC(=O)NS(=O)(=O)c2ccc(Cl)cc2)c1 | -28 | – |
| 4.72 | COc1ccc(Br)cc1C(C)NC(=O)N(C)S(=O)(=O)c1ccc(C)cc1 (stereo not given) | 97.7 | pEC50 [3]: 4.89; Ratio EC50 [4]: 0.7; Emax [5]: 143% |
| 4.21 | Cc1ccc(S(=O)(=O)NC(=O)NC(C)c2cc(Br)ccc2OC(C)C)cc1 (stereo not given) | 93.2 | – |
| 3.84 | CC(NC(=O)N(C)S(=O)(=O)c1ccc(Cl)cc1)c1cc(Br)ccc1OCc1ccccc1 (stereo not given) | 97.3 | – |
| 4.49 | CC(C)Oc1ccc(Br)cc1C(C)NC(=O)N(C)S(=O)(=O)c1ccccc1 (racemic) | 81.5 | – |
| < 3.52 | COc1ccc(Cl)cc1C(C)NC(=O)NS(=O)(=O)c1ccc(C)cc1 (racemic) | 36.6 | – |
| 4.84 | CCOc1ccc(Cl)cc1C(C)NC(=O)N(C)S(=O)(=O)c1ccc(Cl)cc1 (racemic) | 105 | – |
| 4.09 | COc1ccc(Br)cc1C(C)NC(=O)NS(=O)(=O)c1ccc(Cl)cc1 (racemic) | 82.6 | – |
| 3.89 | CC(NC(=O)NS(=O)(=O)c1ccccc1)c1cc(Br)ccc1OCc1ccccc1 (racemic) | 92.3 | – |
| 4.86 | COc1ccc(Cl)cc1C(C)NC(=O)N(C)S(=O)(=O)c1ccc(C)cc1 (racemic) | 107 | – |
| 5.11 | CCOc1ccc(F)cc1C(C)NC(=O)N(C)S(=O)(=O)c1ccc(C)cc1 (racemic) | 104 | – |
| 3.85 | Cc1ccc(OCc2ccccc2)c(C(C)NC(=O)N(C)S(=O)(=O)c2ccc(Cl)cc2)c1 (racemic) | 76.9 | – |
| 4.51 | Cc1ccc(S(=O)(=O)N(C)C(=O)NC(C)c2ccccc2OCc2ccccc2)cc1 (racemic) | 93.2 | – |
| < 3.52 | CCOc1ccc(Cl)cc1C(C)NC(=O)NS(=O)(=O)c1ccc(C)cc1 (racemic) | 45.5 | – |

| pEC50 [2] | SMILES | Emax [1] [%] | other results |
| --- | --- | --- | --- |
| < 3.52 | CCOc1ccc(Br)cc1C(C)NC(=O)NS(=O)(=O)c1ccc(C)cc1 (racemic) | 62.2 | – |
| < 3.52 | CCOc1ccc(F)cc1C(C)NC(=O)NS(=O)(=O)c1ccc(C)cc1 (racemic) | 26.2 | – |
| 4.36 | CC(C)Oc1ccc(Br)cc1C(C)NC(=O)N(C)S(=O)(=O)c1ccc(Cl)cc1 (racemic) | 93.7 | – |
| < 3.70 | Cc1ccc(S(=O)(=O)NC(=O)NC(C)c2ccccc2OCc2ccccc2)cc1 (racemic) | 84.7 | – |
| 4.70 | CCOc1ccc(Br)cc1C(C)NC(=O)N(C)S(=O)(=O)c1ccccc1 (racemic) | 104 | pEC50 [3]: 5.08; Ratio EC50 [4]: 0.4; Emax [5]: 137% |
| < 3.52 | COc1ccc(Br)cc1C(C)NC(=O)NS(=O)(=O)c1ccccc1 (racemic) | 45.5 | – |
| < 3.52 | COc1ccc(F)cc1C(C)NC(=O)NS(=O)(=O)c1ccc(Cl)cc1 (racemic) | 54.7 | – |
| 4.93 | COc1ccc(F)cc1C(C)NC(=O)N(C)S(=O)(=O)c1ccc(C)cc1 (racemic) | 106 | – |
| 3.84 | CC(C)Oc1ccc(Br)cc1C(C)NC(=O)NS(=O)(=O)c1ccccc1 (racemic) | 73.2 | – |
| 5.00 | COc1ccc(F)cc1C(C)NC(=O)N(C)S(=O)(=O)c1ccccc1 (racemic) | 109 | – |
| 4.17 | Cc1ccc(S(=O)(=O)N(C)C(=O)NC(C)c2cc(Br)ccc2OCc2ccccc2)cc1 (racemic) | 47.9 | – |
| 4.25 | CCOc1ccc(Br)cc1C(C)NC(=O)N(C)S(=O)(=O)c1ccc(Cl)cc1 (racemic) | 71 | – |
| < 3.70 | Cc1ccc(OCc2ccccc2)c(C(C)NC(=O)NS(=O)(=O)c2ccccc2)c1 (racemic) | 90.7 | – |
| 3.55 | CCOc1ccc(Cl)cc1C(C)NC(=O)NS(=O)(=O)c1ccc(Cl)cc1 (racemic) | 69.7 | – |
| < 3.70 | CC(NC(=O)NS(=O)(=O)c1ccccc1)c1ccccc1OCc1ccccc1 (racemic) | 59 | – |
| 4.90 | COc1ccc(F)cc1C(C)NC(=O)N(C)S(=O)(=O)c1ccc(Cl)cc1 (racemic) | 101 | – |
| 4.91 | CCOc1ccc(Cl)cc1C(C)NC(=O)N(C)S(=O)(=O)c1ccc(C)cc1 (racemic) | 106 | – |
| 4.77 | COc1ccc(Br)cc1C(C)NC(=O)N(C)S(=O)(=O)c1ccccc1 (racemic) | 98 | pEC50 [3]: 5.08; Ratio EC50 [4]: 0.5; Emax [5]: 125% |
| 3.91 | CC(C)Oc1ccc(Br)cc1C(C)NC(=O)NS(=O)(=O)c1ccc(Cl)cc1 (racemic) | 100 | – |
| 3.74 | Cc1ccc(S(=O)(=O)N(C)C(=O)NC(C)c2cc(C)ccc2OCc2ccccc2)cc1 (racemic) | 82.9 | – |
| 4.46 | Cc1ccc(S(=O)(=O)N(C)C(=O)NC(C)c2cc(Br)ccc2OC(C)C)cc1 (racemic) | 102 | – |
| < 3.52 | COc1ccc(Cl)cc1C(C)NC(=O)NS(=O)(=O)c1ccc(Cl)cc1 (racemic) | 40.9 | – |

| pEC50 [2] | SMILES | Emax [1] [%] | other results |
| --- | --- | --- | --- |
| 3.80 | CC(NC(=O)NS(=O)(=O)c1ccc(Cl)cc1)c1ccccc1OCc1ccccc1 (racemic) | 103 | – |
| 4.72 | COc1ccc(Br)cc1C(C)NC(=O)N(C)S(=O)(=O)c1ccc(Cl)cc1 (racemic) | 93.6 | pEC50 [3]: 4.41; Ratio EC50 [4]: 2; Emax [5]: 125% |
| 4.70 | COc1ccc(Cl)cc1C(C)NC(=O)N(C)S(=O)(=O)c1ccc(Cl)cc1 (racemic) | 103 | – |
| < 3.52 | COc1ccc(Br)cc1C(C)NC(=O)NS(=O)(=O)c1ccc(C)cc1 (racemic) | 67.6 | – |
| 3.86 | Cc1ccc(S(=O)(=O)NC(=O)NC(C)c2cc(Br)ccc2OCc2ccccc2)cc1 (racemic) | 92.5 | – |
| 4.61 | CCOc1ccc(F)cc1C(C)NC(=O)N(C)S(=O)(=O)c1ccc(Cl)cc1 (racemic) | 101 | – |
| 3.77 | CCOc1ccc(Br)cc1C(C)NC(=O)NS(=O)(=O)c1ccc(Cl)cc1 (racemic) | 77.6 | – |
| < 3.52 | CCOc1ccc(F)cc1C(C)NC(=O)NS(=O)(=O)c1ccccc1 (racemic) | 46.4 | – |
| < 3.52 | CCOc1ccc(Br)cc1C(C)NC(=O)NS(=O)(=O)c1ccccc1 (racemic) | 35.9 | – |
| 4.42 | CC(NC(=O)N(C)S(=O)(=O)c1ccc(Cl)cc1)c1ccccc1OCc1ccccc1 (racemic) | 91.1 | – |
| 4.22 | CC(NC(=O)N(C)S(=O)(=O)c1ccccc1)c1cc(Br)ccc1OCc1ccccc1 (racemic) | 56.8 | – |
| 4.04 | Cc1ccc(S(=O)(=O)NC(=O)NC(C)c2cc(C)ccc2OCc2ccccc2)cc1 (racemic) | 106 | – |
| 4.54 | CCOc1ccc(Br)cc1C(C)NC(=O)N(C)S(=O)(=O)c1ccc(C)cc1 (racemic) | 90.8 | – |
| < 3.52 | CCOc1ccc(F)cc1C(C)NC(=O)NS(=O)(=O)c1ccc(Cl)cc1 (racemic) | 52.7 | – |
| 4.94 | CCOc1ccc(F)cc1C(C)NC(=O)N(C)S(=O)(=O)c1ccccc1 (racemic) | 106 | – |
| < 3.52 | COc1ccc(Cl)cc1C(C)NC(=O)NS(=O)(=O)c1ccccc1 (racemic) | 16.4 | – |
| 4.66 | CC(NC(=O)N(C)S(=O)(=O)c1ccccc1)c1ccccc1OCc1ccccc1 (racemic) | 92.3 | – |
| < 3.52 | COc1ccc(F)cc1C(C)NC(=O)NS(=O)(=O)c1ccc(C)cc1 (racemic) | -4.5 | – |
| < 3.52 | COc1ccc(F)cc1C(C)NC(=O)NS(=O)(=O)c1ccccc1 (racemic) | 1.2 | – |
| – | CC1=Nc2ccc(Cl)cc2S(=O)(=O)N1 [DIAZOXIDE] | – | Activity [6]: 92%; Activity [7]: inactive |
